{
  "source": "paper PMC10470302",
  "about": "(iScience, 2023)",
  "key": {"[1]": {"biological_target": "CHERP (SCAF6) (UniProt Q8IWX8)", "test": "GST-CTD pull-down, label-free LC-MS/MS", "details": "reference: GST-CTD, buffer with no kinase; sites S2"}, "[2]": {"test_system": "CHERP recruitment to the genome, HEK293 cells", "test": "ChIP-seq of CHERP", "type": "cell-based, human", "details": "2μM flavopiridol, HA-CHERP in HEK293 cells, HA antibody ChIP-seq"}, "[3]": {"test_system": "Ser2/Thr4 phosphorylation on RNA polymerase II, HEK293 cells", "test": "Western blot of Pol II phosphorylation after flavopiridol", "type": "cell-based, human", "details": "time course (Figure S10A)"}, "[4]": {"test_system": "pSer2 Pol II and CHERP in HEK293 cells", "test": "Immunofluorescence colocalization of CHERP and pSer2 Pol II", "type": "cell-based, human", "details": "transfected HEK293 cells, confocal, no flavopiridol, N = 7", "summary_of_the_method": "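HEK293 cells were transfected (Fugene, 1:3 plasmid:reagent) with HA-CHERP or HA-CHERPΔCID, fixed 15 min in 1% formaldehyde at room temperature, and permeabilized with 0.2% Triton X-100. They were blocked 30 min in 2% BSA, then given primary antibody and Alexa Fluor 488/568 secondary, 1 h each at room temperature. Pearson coefficients were computed with threshold, from 7 cells across at least two biological replicates.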"}, "[5]": {"test_system": "Pol II (RPB1, pSer2, pThr4), HEK293 cells", "test": "Co-immunoprecipitation with Pol II", "type": "cell-based, human", "details": "HEK293 extracts, western blot, at least three independent replicates", "summary_of_the_method": "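Protein G beads were loaded overnight at 4°C with 3 µg antibody or control IgG. 250 µg protein was bound for 2 h, washed three times, eluted by boiling 5 min in 2× SDS buffer, then immunoblotted.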"}},
  "data": [
    {"molecule": "yeast CTD (GST-yCTD 26x) CTD, 26 heptad repeats GST-CTD treated with DYRK1A", "values": [
      {"measurement": "fold change", "setting": "[1]", "value": 2.9}
    ]},
    {"molecule": "CN1CC[C@H](c2c(O)cc(O)c3c(=O)cc(-c4ccccc4Cl)oc23)[C@H](O)C1", "note": "[flavopiridol]", "values": [
      {"measurement": "CHERP recruitment to the genome with flavopiridol", "setting": "[2]", "value": "great reduction of CHERP recruitment to the genome"},
      {"measurement": "Ser2/Thr4 phosphorylation on RNA polymerase II", "setting": "[3]", "value": "caused Ser2/Thr4 phosphorylation to be reduced"}
    ]},
    {"molecule": "CHERP: calcium homeostasis endoplasmic reticulum protein; endogenous or HA-tagged full-length (protein) MEMPLPPDDQELRNVIDKLAQFVARNGPEFEKMTMEKQKDNPKFSFLFGGEFYSYYKCKLALEQQQLICKQQTPELEPAATMPPLPQPPLAPAAPIPPAQGAPSMDELIQQSQWNLQQQEQHLLALRQEQVTAAVAHAVEQQMQKLLEETQLDMNEFDNLLQPIIDTCTKDAISAGKNWMFSNAKSPPHCELMAGHLRNRITADGAHFELRLHLIYLINDVLHHCQRKQARELLAALQKVVVPIYCTSFLAVEEDKQQKIARLLQLWEKNGYFDDSIIQQLQSPALGLGQYQATLINEYSSVVQPVQLAFQQQIQTLKTQHEEFVTSLAQQQQQQQQQQQQLQMPQMEAEVKATPPPPAPPPAPAPAPAIPPTTQPDDSKPPIQMPGSSEYEAPGGVQDPAAAGPRGPGPHDQIPPNKPPWFDQPHPVAPWGQQQPPEQPPYPHHQGGPPHCPPWNNSHEGMWGEQRGDPGWNGQRDAPWNNQPDAAWNSQFEGPWNSQHEQPPWGGGQREPPFRMQRPPHFRGPFPPHQQHPQFNQPPHPHNFNRFPPRFMQDDFPPRHPFERPPYPHRFDYPQGDFPAEMGPPHHHPGHRMPHPGINEHPPWAGPQHPDFGPPPHGFNGQPPHMRRQGPPHINHDDPSLVPNVPYFDLPAGLMAPLVKLEDHEYKPLDPKDIRLPPPMPPSERLLAAVEAFYSPPSHDRPRNSEGWEQNGLYEFFRAKMRARRRKGQEKRNSGPSRSRSRSKSRGRSSSRSNSRSSKSSGSYSRSRSRSCSRSYSRSRSRSRSRSRSSRSRSRSQSRSRSKSYSPGRRRRSRSRSPTPPSSAGLGSNSAPPIPDSRLGEENKGHQMLVKMGWSGSGGLGAKEQGIQDPIKGGDVRDKWDQYKGVGVALDDPYENYRRNKSYSFIARMKARDECK", "values": [
      {"measurement": "colocalization correlation value (Pearson), CHERP vs pSer2 Pol II", "setting": "[4]", "value": 0.77},
      {"measurement": "co-immunoprecipitation with Pol II or its phosphorylation forms", "setting": "[5]", "value": "interacted with total Pol II"}
    ]}
  ]
}
